Measurements published in ChEMBL document CHEMBL4765233, “From Lead to Drug Candidate: Optimization of 3-(Phenylethynyl)-1H-pyrazolo[3,4-d]pyrimidin-4-amine Derivatives as Agents for the Treatment of Triple Negative Breast Cancer” (J Med Chem, 2016).
pIC50: −log10 of the molar value. Active and inactive are the calls of the source. No cut-off for these calls is given here.

Columns and labels:
[1] = Toxicity in SCID mouse xenografted with MDA-MB-231 cells assessed as animal death at 40 mg/kg, po qd for 15 days; format: organism-based; details: in vivo, dose 40 mg/kg/day, time 15 day, read-out: Activity
[2] = AUC (0 to t) in Sprague-Dawley rat at 10 mg/kg, po administered via gavage by LC-MS analysis; format: ADME, organism-based; parameters: dose 10 mg/kg; details: in vivo
[3] = Metabolic stability in human liver microsomes assessed as parent compound remaining at 1 uM measured after 60 mins in presence of NADPH by HPLC-MS/MS analysis; format: ADME, Microsome; details: read-out: Stabilty
In short: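 Compound at 1 μM incubated with 0.5 mg/mL liver microsomes and 1 mM NADPH. Samples taken at 0, 10, 15, 30, 45 and 60 min and quenched with acetonitrile. After centrifugation, supernatant analysed by HPLC-MS/MS, with percent parent remaining relative to the 0 min area.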

[4] = Inhibition of human recombinant EGFR T790M/L858R mutant (696 to end residues) using GGMEDIYFEFMGGKKK as substrate incubated for 40 mins in presence of [gamma33P-ATP] by radiometric scintillation counting analysis
In short: (§1)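 Radiometric kinase assay run as an external profiling service, with ATP at the Km of each kinase. IC50 values are means of two independent experiments.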

Ephrin type-A receptor 7 = Ephrin type-A receptor 7 (Homo sapiens, UniProt Q15375); assay: Inhibition of human recombinant EPHA7 (613 to 909 residues) using KTFCGTPEYLAPEVRREPRILSEEEQEMFRDFDYIADWC incubated for 40 mins in presence of [gamma33P-ATP] by radiometric scintillation counting analysis; in short: as §1
Chain of Ephrin type-A receptor 7 (Q15375 whole entry, the tested form may be a part): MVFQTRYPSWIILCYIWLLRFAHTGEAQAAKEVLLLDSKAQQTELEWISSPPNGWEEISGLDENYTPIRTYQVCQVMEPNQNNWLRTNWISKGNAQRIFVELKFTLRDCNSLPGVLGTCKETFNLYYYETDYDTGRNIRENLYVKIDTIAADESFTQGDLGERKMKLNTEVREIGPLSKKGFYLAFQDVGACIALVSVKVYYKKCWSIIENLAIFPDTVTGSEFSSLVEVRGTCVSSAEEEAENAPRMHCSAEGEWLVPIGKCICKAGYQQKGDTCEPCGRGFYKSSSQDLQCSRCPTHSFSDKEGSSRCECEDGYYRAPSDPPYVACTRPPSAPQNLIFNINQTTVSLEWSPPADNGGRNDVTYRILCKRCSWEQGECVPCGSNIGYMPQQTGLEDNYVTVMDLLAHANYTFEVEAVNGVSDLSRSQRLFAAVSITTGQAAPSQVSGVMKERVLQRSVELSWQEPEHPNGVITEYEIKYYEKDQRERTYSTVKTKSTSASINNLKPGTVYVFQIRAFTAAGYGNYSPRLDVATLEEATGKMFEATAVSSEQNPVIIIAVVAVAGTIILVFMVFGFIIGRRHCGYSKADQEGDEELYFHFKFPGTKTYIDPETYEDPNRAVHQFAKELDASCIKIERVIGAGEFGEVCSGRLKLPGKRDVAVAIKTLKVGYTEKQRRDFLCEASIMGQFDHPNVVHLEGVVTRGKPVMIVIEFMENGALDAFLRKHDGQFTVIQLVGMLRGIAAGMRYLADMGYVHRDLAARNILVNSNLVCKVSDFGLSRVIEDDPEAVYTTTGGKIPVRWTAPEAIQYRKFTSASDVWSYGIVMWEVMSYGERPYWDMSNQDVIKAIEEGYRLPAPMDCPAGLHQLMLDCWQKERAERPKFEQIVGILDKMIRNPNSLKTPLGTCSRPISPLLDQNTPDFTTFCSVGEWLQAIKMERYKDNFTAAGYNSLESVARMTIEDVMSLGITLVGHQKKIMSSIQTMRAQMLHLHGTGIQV

Ephrin type-A receptor 4 = Ephrin type-A receptor 4 (Homo sapiens, UniProt P54764); assay: Inhibition of human recombinant EPHA4 (601 to 892 residues) using poly(Glu,Tyr)4:1 as substrate incubated for 40 mins in presence of [gamma33P-ATP] by radiometric scintillation counting analysis; in short: as §1
Chain of Ephrin type-A receptor 4 (P54764 whole entry, the tested form may be a part): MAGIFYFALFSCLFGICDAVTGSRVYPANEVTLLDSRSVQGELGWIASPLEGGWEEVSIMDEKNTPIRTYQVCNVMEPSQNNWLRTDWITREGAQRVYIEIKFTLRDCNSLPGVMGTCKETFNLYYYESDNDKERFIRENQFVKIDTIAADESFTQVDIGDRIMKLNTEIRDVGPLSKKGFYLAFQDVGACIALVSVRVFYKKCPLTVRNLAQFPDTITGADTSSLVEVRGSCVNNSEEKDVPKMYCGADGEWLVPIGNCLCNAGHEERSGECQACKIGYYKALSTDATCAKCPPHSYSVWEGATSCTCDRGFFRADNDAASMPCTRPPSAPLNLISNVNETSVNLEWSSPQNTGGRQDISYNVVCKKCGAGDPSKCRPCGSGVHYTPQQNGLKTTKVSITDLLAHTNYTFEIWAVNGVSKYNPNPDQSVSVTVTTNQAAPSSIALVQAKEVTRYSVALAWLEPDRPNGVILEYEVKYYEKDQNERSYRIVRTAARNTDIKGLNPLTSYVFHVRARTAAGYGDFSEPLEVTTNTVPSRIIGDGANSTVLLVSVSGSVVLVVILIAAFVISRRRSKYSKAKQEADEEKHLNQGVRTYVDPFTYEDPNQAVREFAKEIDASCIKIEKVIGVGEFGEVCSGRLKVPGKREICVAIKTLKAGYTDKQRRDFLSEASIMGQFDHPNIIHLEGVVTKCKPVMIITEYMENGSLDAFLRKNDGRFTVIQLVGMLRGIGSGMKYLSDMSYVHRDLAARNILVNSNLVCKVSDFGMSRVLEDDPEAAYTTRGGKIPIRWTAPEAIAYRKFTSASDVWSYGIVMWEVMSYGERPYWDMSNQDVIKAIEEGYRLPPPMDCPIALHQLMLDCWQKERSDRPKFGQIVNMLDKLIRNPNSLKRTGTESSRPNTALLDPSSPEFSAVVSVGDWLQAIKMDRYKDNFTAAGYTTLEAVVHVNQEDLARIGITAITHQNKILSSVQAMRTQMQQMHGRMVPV

[5] = biological target: Ribosomal protein S6 kinase alpha-1 (Homo sapiens, UniProt Q15418); assay: Inhibition of human full length recombinant RSK1 using KKKNRTLSVA as substrate incubated for 40 mins in presence of [gamma33P-ATP] by radiometric scintillation counting analysis; in short: as §1
Chain of Ribosomal protein S6 kinase alpha-1 (Q15418 whole entry): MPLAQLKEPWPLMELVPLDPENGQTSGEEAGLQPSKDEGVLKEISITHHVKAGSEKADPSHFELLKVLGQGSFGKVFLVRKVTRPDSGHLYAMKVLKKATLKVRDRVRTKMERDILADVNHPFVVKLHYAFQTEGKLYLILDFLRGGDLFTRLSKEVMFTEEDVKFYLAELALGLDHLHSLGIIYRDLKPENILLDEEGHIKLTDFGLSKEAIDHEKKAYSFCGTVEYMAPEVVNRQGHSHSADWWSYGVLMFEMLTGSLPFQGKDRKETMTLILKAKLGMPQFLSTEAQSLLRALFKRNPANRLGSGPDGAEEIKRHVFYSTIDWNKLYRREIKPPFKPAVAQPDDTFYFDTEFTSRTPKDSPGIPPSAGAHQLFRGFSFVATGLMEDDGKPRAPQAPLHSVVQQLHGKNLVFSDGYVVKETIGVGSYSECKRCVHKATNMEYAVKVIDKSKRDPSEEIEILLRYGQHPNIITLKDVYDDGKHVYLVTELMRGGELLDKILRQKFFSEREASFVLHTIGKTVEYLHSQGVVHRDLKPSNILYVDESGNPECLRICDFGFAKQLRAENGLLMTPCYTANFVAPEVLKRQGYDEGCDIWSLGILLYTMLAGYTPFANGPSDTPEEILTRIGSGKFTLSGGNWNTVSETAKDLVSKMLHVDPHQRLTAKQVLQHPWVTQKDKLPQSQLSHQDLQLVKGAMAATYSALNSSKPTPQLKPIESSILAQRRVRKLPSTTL

[6] = biological target: Ribosomal protein S6 kinase alpha-3 (Homo sapiens, UniProt P51812); assay: Inhibition of human recombinant RSK2 (2 to end residues) using KKKNRTLSVA as substrate incubated for 40 mins in presence of [gamma33P-ATP] by radiometric scintillation counting analysis; in short: as §1
Chain of Ribosomal protein S6 kinase alpha-3 (P51812 whole entry): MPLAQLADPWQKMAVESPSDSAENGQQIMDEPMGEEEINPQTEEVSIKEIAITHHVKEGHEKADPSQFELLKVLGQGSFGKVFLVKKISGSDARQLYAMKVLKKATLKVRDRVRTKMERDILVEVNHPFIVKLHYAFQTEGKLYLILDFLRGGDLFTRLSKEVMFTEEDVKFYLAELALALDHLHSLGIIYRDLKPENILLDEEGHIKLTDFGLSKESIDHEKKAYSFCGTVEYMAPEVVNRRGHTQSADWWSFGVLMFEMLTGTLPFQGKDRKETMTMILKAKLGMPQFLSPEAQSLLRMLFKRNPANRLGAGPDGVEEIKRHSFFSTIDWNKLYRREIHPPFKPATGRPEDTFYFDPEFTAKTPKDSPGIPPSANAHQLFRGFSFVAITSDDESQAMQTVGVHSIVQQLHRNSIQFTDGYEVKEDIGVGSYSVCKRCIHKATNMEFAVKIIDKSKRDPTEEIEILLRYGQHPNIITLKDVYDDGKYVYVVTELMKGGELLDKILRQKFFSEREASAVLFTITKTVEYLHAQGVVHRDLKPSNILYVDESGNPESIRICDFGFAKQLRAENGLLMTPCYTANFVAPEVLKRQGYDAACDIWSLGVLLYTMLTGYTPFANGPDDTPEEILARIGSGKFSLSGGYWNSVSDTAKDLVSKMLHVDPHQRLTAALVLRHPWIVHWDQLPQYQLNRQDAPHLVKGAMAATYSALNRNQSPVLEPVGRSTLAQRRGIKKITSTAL

ZR-75-1 = assay: Antiproliferative activity against human ZR-75-1 cells assessed as reduction in cell viability incubated for 72 hrs by MTT assay; format: functional, cell-based; details: ZR-75-1, 72 h
In short: (§2)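 MTT viability assay. ATCC cell lines were grown in designated medium with 10% FBS at 37 °C, 5% CO2. Cells seeded at 1500−30000 per well and incubated 24 h, then exposed to compound (0−10 μg/mL) for 72 h. MTT added for 2−4 h. Formazan dissolved in DMSO (adherent) or acidified SDS overnight (suspension), absorbance read at 570 nm. Triplicates; IC50 calculated.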

A-375 = assay: Antiproliferative activity against human A-375 cells assessed as reduction in cell viability incubated for 72 hrs by MTT assay; format: functional, cell-based; details: A-375, 72 h; in short: as §2
DU-145 = assay: Antiproliferative activity against human DU-145 cells assessed as reduction in cell viability incubated for 72 hrs by MTT assay; format: functional, cell-based; details: DU-145, 72 h; in short: as §2
L02 = assay: Cytotoxicity against human L02 cells assessed as reduction in cell viability incubated for 72 hrs by MTT assay; format: cell-based; details: L02, 72 h; in short: as §2
MDA-MB-231 = assay: Induction of apoptosis in human MDA-MB-231 cells assessed as necrotic cells at 0.1 uM incubated for 24 hrs by annexin V-FITC and propidium iodide staining based flow cytometry analysis (reference value: 0.2 %); format: functional
[7] = biological target: Proto-oncogene tyrosine-protein kinase Src (Homo sapiens) (UniProt P12931); assay: Inhibition of Src in human MDA-MB-231 cells assessed as inhibition of STAT3 phosphorylation at 0.1 to 0.3 uM incubated for 20 hrs by Western blot analysis; format: cell-based; details: dose 0.1-0.3 µM
Chain of Proto-oncogene tyrosine-protein kinase Src (Homo sapiens) (P12931 2-536 limits assumed): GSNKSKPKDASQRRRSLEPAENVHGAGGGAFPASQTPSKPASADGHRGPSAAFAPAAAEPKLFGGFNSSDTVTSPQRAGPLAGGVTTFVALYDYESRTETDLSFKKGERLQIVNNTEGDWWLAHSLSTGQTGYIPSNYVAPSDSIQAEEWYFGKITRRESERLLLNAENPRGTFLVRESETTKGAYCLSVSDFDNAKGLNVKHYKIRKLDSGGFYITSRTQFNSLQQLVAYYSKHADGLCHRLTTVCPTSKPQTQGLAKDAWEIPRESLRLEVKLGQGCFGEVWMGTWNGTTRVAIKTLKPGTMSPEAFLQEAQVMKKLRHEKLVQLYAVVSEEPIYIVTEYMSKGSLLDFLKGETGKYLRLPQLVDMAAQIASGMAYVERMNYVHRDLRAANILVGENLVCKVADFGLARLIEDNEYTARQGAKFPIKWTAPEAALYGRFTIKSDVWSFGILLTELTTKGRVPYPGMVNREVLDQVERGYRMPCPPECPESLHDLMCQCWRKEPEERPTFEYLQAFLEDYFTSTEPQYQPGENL
In short: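 MDA-MB-231 cells treated with a series of concentrations for 20 h at 37 °C. Cells washed with ice-cold saline and lysed in RIPA buffer with protease cocktail. Lysates cleared at 12000 rpm for 10 min at 4 °C and protein quantified by Bradford. Equal protein separated by SDS-PAGE, transferred to PVDF and probed with antibodies.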

MDA-MB-435 = assay: Antitumor activity against human MDA-MB-435 cells xenografted in SCID mouse assessed as tumor growth inhibition at 40 mg/kg, po QD for 21 days and measured every 3 days; format: functional; details: MDA-MB-435, po, 504 h, time 21 day
In short: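 SCID mice (5−6 weeks) injected subcutaneously with 100 μL of cells at 5 × 10^7/mL. At 150−200 mm3 mice randomized, 6 per group. Oral compounds given in water with 25% PEG400 plus 5% DMSO; paclitaxel given 10 mg/kg/week iv. Tumor volume a×b²/2 and body weight measured every 3 days. Inhibition rate (c−d)/c×100% against vehicle control.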

[8] = Toxicity against SCID mouse xenografted with human MDA-MB-231 cells assessed as change in body weight at 10 to 40 mg/kg, po QD for 21 days and measured every 3 days; format: organism-based; details: in vivo, 504 h, dose 10-40 mg/kg/day, time 21 day
In short: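 Exponential-phase cells washed and injected subcutaneously (5 × 10^6 cells in 100 μL) into 5–6-week SCID mice. At 150–200 mm3, mice randomised to groups of 6. Oral dosing daily in water with 25% PEG400 and 5% DMSO; paclitaxel 10 mg/kg weekly by tail vein. Body weight measured every 3 days and side effects checked daily.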

[9] = Acute toxicity in male Sprague-Dawley rat assessed as increase in body weight rate at 200 mg/kg, po administered as single dose observed until day 9 and monitored every 3 days; format: organism-based; details: in vivo, 216 h, time 9 day
In short: (§3)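 Sprague-Dawley rats (n = 3) received a single oral dose of 200 mg/kg in sterile water with 25% (v/v) PEG400 plus 5% DMSO. Behaviour and side effects were monitored daily, and average body weight was measured every 3 days.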

[10] = Acute toxicity in male Sprague-Dawley rat assessed as increase in body weight at 200 mg/kg, po administered as single dose measured after day 9 and monitored every 3 days; format: organism-based; details: in vivo, 72 h, time >9 day; in short: as §3
[11] = Acute toxicity in female Sprague-Dawley rat assessed as increase of body weight at 200 mg/kg, po administered as single dose and monitored every 3 days; format: organism-based; details: in vivo, 72 h; in short: as §3
[12] = Acute toxicity in Sprague-Dawley rat assessed as histopathological changes in lungs at 100 mg/kg, po administered as single dose measured after 24 hrs by H and E staining based light microscope analysis; format: organism-based; details: in vivo
In short: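 Sprague-Dawley rats received a single oral dose of 100 mg/kg in sterile water with 25% (v/v) PEG400 plus 5% DMSO. Organs were examined by histology and immunohistochemistry for pathological changes. Behaviour and side effects were checked daily.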

SMILES: Cc1ccc(NC(=O)c2ccc(C)c(C(F)(F)F)c2)cc1C#Cc1nn([C@H]2CC[C@H](O)CC2)c2ncnc(N)c12
- mortality at 360 h [1]: 0%
- AUC(0-t) [2]: 2860 ng·h/mL
- remaining at 1 h, 1 µM [3]: > 90%
- pIC50 [4]: 8.10
- pIC50 (Ephrin type-A receptor 7): 6.84
- pIC50 (Ephrin type-A receptor 4): 6.64
- pIC50 [5]: 6.25
- pIC50 [6]: < 5.00
- pIC50 (ZR-75-1): 5.00
- pIC50 (A-375): 7.51
- pIC50 (DU-145): < 5.00
- pIC50 (L02): < 5.00
- Activity (MDA-MB-231): 1.23%
- inhibition [7]: Active
- inhibition in vivo at 40 mg/kg/day (MDA-MB-435): 100%
- Activity [8]: Non-Toxic
- Activity [9]: Toxic
- Activity [10]: Non-Toxic
- Activity [11]: Non-Toxic
- Activity [12]: Non-Toxic
